Experimental data taken from ChEMBL document CHEMBL4257549, “Design, synthesis and biological evaluation of benzimidazole-rhodanine conjugates as potent topoisomerase II inhibitors” (Medchemcomm, 2018).
Active and inactive are the calls of the source. The rule behind the calls is not given here.

Assays:
HL-60 = test: Cytotoxicity against human HL60 cells after 48 hrs by MTT assay; format: functional, cell-based; conditions: HL-60, 48 h
In short: (§1)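 Cells seeded at 5000 per well, left overnight, then exposed to compound at 0–50 μM for 48 h. MTT (20 μL of 2.5 mg mL−1) added for a further 4 h at 37 °C, formazan dissolved in DMSO, absorbance read at 570 nm. Quadruplicate wells, N > 2 determinations, mean IC50 taken as the concentration reducing cell number to 50%.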

Homo sapiens [1] = species on record: Homo sapiens; test: Inhibition of human topoisomerase 2-mediated pBR322 DNA relaxation at 20 uM after 30 mins by agarose gel electrophoresis
[2] = target: T1, DNA topoisomerase 1 (Homo sapiens) (UniProt P11387); test: Inhibition of topoisomerase 1 (unknown origin)-mediated pBR322 DNA relaxation at 50 uM after 30 mins by agarose gel electrophoresis
T1 sequence (whole entry): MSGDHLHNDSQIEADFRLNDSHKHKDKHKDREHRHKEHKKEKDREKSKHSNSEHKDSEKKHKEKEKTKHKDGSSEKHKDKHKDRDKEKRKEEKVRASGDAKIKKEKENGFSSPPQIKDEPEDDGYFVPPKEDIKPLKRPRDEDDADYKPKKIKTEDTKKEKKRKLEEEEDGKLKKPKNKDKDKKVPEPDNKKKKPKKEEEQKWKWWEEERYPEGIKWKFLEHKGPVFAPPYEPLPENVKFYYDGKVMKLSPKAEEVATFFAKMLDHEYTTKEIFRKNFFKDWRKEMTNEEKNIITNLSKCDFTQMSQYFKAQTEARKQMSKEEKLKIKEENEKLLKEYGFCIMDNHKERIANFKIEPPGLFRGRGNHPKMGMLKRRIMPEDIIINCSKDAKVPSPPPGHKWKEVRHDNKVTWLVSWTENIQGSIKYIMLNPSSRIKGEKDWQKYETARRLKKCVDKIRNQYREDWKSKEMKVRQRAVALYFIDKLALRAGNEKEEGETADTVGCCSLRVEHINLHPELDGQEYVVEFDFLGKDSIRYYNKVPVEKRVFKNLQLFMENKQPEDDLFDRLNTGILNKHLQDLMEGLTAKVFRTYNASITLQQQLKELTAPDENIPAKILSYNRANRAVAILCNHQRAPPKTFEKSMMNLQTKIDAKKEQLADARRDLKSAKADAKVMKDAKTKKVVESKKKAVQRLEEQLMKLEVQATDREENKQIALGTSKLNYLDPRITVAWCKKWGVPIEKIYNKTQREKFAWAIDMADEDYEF
In short: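 Topo I relaxation of pBR322 with compound at 30 min, 37 °C, camptothecin positive control. Stopped with SDS/bromophenol blue/glycerol dye, run on 1% agarose in TAE for 1.5 h, Ged Red stained, UV visualized.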

PC-3 = test: Cytotoxicity against human PC3 cells after 48 hrs by MTT assay; format: functional, cell-based; conditions: PC-3, 48 h; in short: as §1
A549 = test: Cytotoxicity against human A549 cells after 48 hrs by MTT assay; format: functional, cell-based; conditions: A549, 48 h; in short: as §1
MDA-MB-231 = test: Cytotoxicity against human MDA-MB-231 cells after 48 hrs by MTT assay; format: functional, cell-based; conditions: MDA-MB-231, 48 h; in short: as §1
Raji = test: Cytotoxicity against human Raji cells after 48 hrs by MTT assay; format: functional, cell-based; in short: as §1
HeLa = test: Cytotoxicity against human HeLa cells after 48 hrs by MTT assay; format: functional, cell-based; in short: as §1
Homo sapiens [3] = species on record: Homo sapiens; test: Inhibition of human topoisomerase 2-mediated pBR322 DNA relaxation at 50 uM after 30 mins by agarose gel electrophoresis
In short: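 Relaxation of 200 ng supercoiled pBR322 by 1 U Topo II (TopoGEN) in 20 μL buffer: 50 mM Tris-HCl pH 8.0, 150 mM NaCl, 10 mM MgCl2, 2 mM ATP, 0.5 mM DTT, 30 μg/mL BSA. Incubated 30 min at 37 °C, stopped with sarcosyl/glycerol dye. Products run on 1% agarose in TAE (1.5 h, 75 V), Ged Red stained, UV imaged; etoposide positive control.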

Homo sapiens [4] = species on record: Homo sapiens; test: Inhibition of human topoisomerase 2-mediated pBR322 DNA relaxation at 10 uM after 30 mins by agarose gel electrophoresis

inhibition (Homo sapiens [1]) | inhibition [2] | inhibition (Homo sapiens [3]) | inhibition (Homo sapiens [4]) | SMILES | IC50 (HL-60) | IC50 (PC-3) | IC50 (A549) | IC50 (MDA-MB-231) | IC50 (Raji) | IC50 (HeLa)
inactive | inactive | – | – | O=C(O)CN1C(=O)/C(=C/c2nc3ccccc3n2Cc2ccc([N+](=O)[O-])cc2)SC1=S | 5.32 µM | 8.27 µM | 11.4 µM | 7.76 µM | 2.51 µM | 18.6 µM
Active | inactive | Active | – | COc1ccc2nc(/C=C3\SC(=S)N(CC(=O)O)C3=O)n(Cc3ccc(C)cc3)c2c1 | 1.92 µM | 16.2 µM | 23.6 µM | 3.77 µM | 10.8 µM | 6.44 µM
Active | inactive | – | – | O=C(O)CN1C(=O)/C(=C/c2nc3ccccc3n2Cc2ccc(F)cc2)SC1=S | 1.42 µM | 4.86 µM | 3.57 µM | 2.62 µM | 1.77 µM | 13.9 µM
inactive | inactive | – | – | COc1ccc(C(=O)Cn2c(/C=C3\SC(=S)N(CC(=O)O)C3=O)nc3ccccc32)cc1 | 5.44 µM | 8.75 µM | 5.15 µM | 12.9 µM | 6.32 µM | 26.7 µM
inactive | inactive | Active | – | COc1ccc2c(c1)nc(/C=C1\SC(=S)N(CC(=O)O)C1=O)n2Cc1ccccc1F | 3.41 µM | 24.7 µM | 18.4 µM | 16.9 µM | 11.5 µM | 22.5 µM
inactive | inactive | – | – | O=C(O)CN1C(=O)/C(=C/c2nc3ccccc3n2Cc2cccc(F)c2)SC1=S | 7.21 µM | 35.7 µM | 23.2 µM | 22.5 µM | 13.3 µM | > 50 µM
inactive | inactive | Active | – | O=C(O)CN1C(=O)/C(=C/c2nc3ccccc3n2Cc2ccc(F)cc2F)SC1=S | 6.52 µM | 21.7 µM | 12.8 µM | 11.5 µM | 8.96 µM | 26.1 µM
inactive | inactive | – | – | N#Cc1ccc(Cn2c(/C=C3\SC(=S)N(CC(=O)O)C3=O)nc3ccccc32)cc1 | 7.64 µM | 14.4 µM | 26.6 µM | 11.2 µM | 9.78 µM | 16.3 µM
inactive | inactive | Active | – | CCn1c(/C=C2\SC(=S)N(CC(=O)O)C2=O)nc2ccccc21 | 2.12 µM | 3.25 µM | 9.44 µM | 1.88 µM | 5.56 µM | 3.52 µM
inactive | inactive | Active | – | O=C(O)CN1C(=O)/C(=C/c2nc3ccccc3n2Cc2ccc(Br)cc2F)SC1=S | 6.42 µM | 21.1 µM | 27.3 µM | 28.4 µM | 11.4 µM | > 50 µM
Active | – | – | Active | COc1cc(Cn2c(/C=C3\SC(=S)N(CC(=O)O)C3=O)nc3ccccc32)cc(OC)c1 | 1.41 µM | 6.37 µM | 5.17 µM | 1.28 µM | 2.11 µM | 17.7 µM
Active | inactive | Active | – | O=C(O)CN1C(=O)/C(=C/c2nc3ccccc3n2Cc2ccccc2)SC1=S | 0.96 µM | 10.8 µM | 8.76 µM | 1.82 µM | 3.86 µM | 22.7 µM
Active | inactive | – | – | O=C(O)CN1C(=O)/C(=C/c2nc3ccccc3n2Cc2ccc(Cl)cc2)SC1=S | 2.65 µM | 9.67 µM | 17.5 µM | 5.58 µM | 11.4 µM | 8.72 µM
Active | inactive | – | – | O=C(O)CN1C(=O)/C(=C/c2nc3ccccc3n2Cc2ccc(Br)cc2)SC1=S | 0.87 µM | 8.49 µM | 9.12 µM | 8.72 µM | 1.19 µM | 12.9 µM
Active | inactive | – | – | O=C(O)CN1C(=O)/C(=C/c2nc3ccccc3n2Cc2ccc(C(F)(F)F)cc2)SC1=S | 3.56 µM | 22.9 µM | 25.3 µM | 12.5 µM | 18.8 µM | 21.4 µM

The next lines start with the molecule.

SMILES | inhibition (Homo sapiens [1]) | inhibition [2] | inhibition (Homo sapiens [3]) | inhibition (Homo sapiens [4]) | IC50 (HL-60) | IC50 (PC-3) | IC50 (A549) | IC50 (MDA-MB-231) | IC50 (Raji) | IC50 (HeLa)
CC[C@@]1(O)C(=O)OCc2c1cc1n(c2=O)Cc2cc3ccccc3nc2-1 [CAMPTOTHECIN] | – | – | – | – | 0.42 µM | 18.2 µM | 2.21 µM | 16.4 µM | 3.27 µM | > 50 µM
O=C(O)CN1C(=O)/C(=C/c2nc3ccccc3n2CC(=O)c2ccc(Cl)cc2)SC1=S | Active | inactive | – | Active | 2.43 µM | 6.45 µM | 9.85 µM | 1.12 µM | 3.18 µM | 27.3 µM
Cc1ccc(Cn2c(/C=C3\SC(=S)N(CC(=O)O)C3=O)nc3ccc(Cl)cc32)cc1 | Active | inactive | Active | – | 2.84 µM | 1.52 µM | 9.97 µM | 3.96 µM | 2.79 µM | 11 µM
Cc1ccc(Cn2c(/C=C3\SC(=S)NC3=O)nc3ccccc32)cc1 | Active | inactive | – | – | 2.66 µM | 9.78 µM | 5.31 µM | 6.42 µM | 4.48 µM | 25.2 µM
O=C1NC(=S)S/C1=C\c1nc2ccccc2n1Cc1ccccc1F | Active | inactive | – | – | 8.42 µM | > 50 µM | > 50 µM | 21.3 µM | 25.5 µM | 36.1 µM
O=C(O)CCN1C(=O)/C(=C/c2nc3ccccc3n2Cc2ccccc2F)SC1=S | inactive | inactive | – | – | 5.72 µM | 28.6 µM | 18.7 µM | 9.53 µM | 11.3 µM | 26.5 µM
O=C(O)CN1C(=O)/C(=C/c2nc3cc(F)ccc3n2Cc2ccccc2F)SC1=S | inactive | inactive | Active | – | > 50 µM | > 50 µM | 32.6 µM | 22.4 µM | 20.4 µM | > 50 µM
Cc1ccc(Cn2c(/C=C3\SC(=S)N(CCC(=O)O)C3=O)nc3ccccc32)cc1 | inactive | inactive | – | – | 4.14 µM | 9.31 µM | 8.74 µM | 3.79 µM | 6.68 µM | 11.2 µM
O=C(O)CN1C(=O)/C(=C/c2nc3ccccc3n2CC(=O)c2ccc(F)cc2)SC1=S | Active | inactive | – | Active | 3.96 µM | 9.87 µM | 12.8 µM | 6.31 µM | 8.24 µM | 14.8 µM
Cc1ccc(C(=O)Cn2c(/C=C3\SC(=S)N(CC(=O)O)C3=O)nc3ccccc32)cc1 | Active | inactive | – | – | 15.9 µM | 8.75 µM | 9.46 µM | 16.9 µM | 12.3 µM | 27.4 µM
